Source: the RNAGym collection of RNA variant scans (doi:10.1126/science.aae0568)
Variants at the floor of the assay were thinned out.

B1: tRNA (parent)
chain: GUUCCGUUGGCGUAAUGGUAACGCGUCUCCCUCCUAAGGAGAAGACUGCGGGUUCGAGUCCCGUACGGAACG

Variants of: B1
Experiment: yeast fitness relative to wild type (ratio to wild type); higher = fitter; tRNA-Arg(CCU), competitive growth, 37 C, YPD
Summary of the method: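 A pool of Saccharomyces cerevisiae strains, each with a tRNA-Arg(CCU) gene variant at the native genomic locus, was competed in YPD at 37°C for 24 hours across six parallel replicates. The variants had been chemically synthesised at a 3% per-site mutation rate over 69 sites, and gene amplicons before and after competition were read by 100-nucleotide paired-end sequencing. Darwinian fitness relative to wild type rested on changes in genotype frequencies. Genotypes required ≥ 100 starting reads, and estimates < 0.5 were set to 0.5.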

Variant	yeast fitness
GUUCCGAUGGCGUGAUGGUAACGCGUCUCCUUCCUAAGGAGACGAUUGCGGGUUCGAGUCCCCUAUGGAACG [U7A A14G C31U A43C C46U G63C C66U]	≤ 0.5
GUUCCGAUGGCGUCAUGGUAACGCGUCUCCCUCCUAAGGAGGAGACUGCGGGUUCGUGUCCCGUACGGAACG [U7A A14C A42G A57U]	≤ 0.5
GUUCCUUUGGCGUAAUGGUAACGCGUCUCCCUCCUAAGGAGAAGACUGCGGGUUCGAGUCCCGUCCGGAACG [G6U A65C]	0.799
GUUCCGAUGGCGUUAUGGUAAUGCGUAUCCCUUCUAAGGAGAAGCCUGCGGGCUCGAGUCCCGUACGGCACG [U7A A14U C22U C27A C33U A45C U53C A69C]	0.632
GUUCCUUUGGCGUAAUGGUAACGCGUCUCCCUCCUAAGGAGAACACUGCGGGUUCCAGUCCCGUACGGAACG [G6U G44C G56C]	≤ 0.5
GUUCCGAUGGCGUGAUGGUACCGCGUCUCCCUCCUAAGGAGAAGACAACGGGUUCGAGUCCCGUACGGAACG [U7A A14G A21C U47A G48A]	≤ 0.5
GUUCCUUUGGCGUAAUGGUAACGCGUCUCCCUUCUAAGGAGAAGACUGCGGGUUCGAGUCCCGUACGGAACG [G6U C33U]	0.562
GUUCCCUUGGCGUAAUGGUAACGCGUCUCCCUCCUAAGGAGAAGACUGCGGGUCCGAGUCCCGUAAGGAACG [G6C U54C C66A]	0.6
GUUCCGAUGGCGUGCUGGUAACGCGUCUCCCUCCUGAGGUGAAGAAUGCGGCUUCGAGUCCCGUACGGAUCG [U7A A14G A15C A36G A40U C46A G52C A70U]	0.649
GUUCCUUUGGCGUAAUGGUAACGCGUCUCCCUCUUAAGGAGAAGACUGCGGGUUCGAGUCUCGUACGGAACG [G6U C34U C61U]	≤ 0.5
GUUCCCUUGGCGUAAUGGUAACGCGUCUCCCUCCUAAGGAGAAGACUGCGGGUUCGAGUCCCGCACGGAACG [G6C U64C]	0.87
GUUCCCUUGGCGUAAUGGUAACGCGUCUCCCUCCUAAGGAGAAGACUGCGGGUUCGAGUCCCGGACGGAACG [G6C U64G]	0.63
GUUCCGAUGGCGUCAUGGUAACGCAUCUCGCUCCUAAGGAGAAGACUGCGGGUUCGAGUCUCGUACGGAACG [U7A A14C G25A C30G C61U]	≤ 0.5
GUUCCCUUGGCGUAAUGGUAACGCGUCUCCCUCCUAAGGAGAAGACUGCGGGGUCGAGUCCCGUACGGAACG [G6C U53G]	0.519
GUUCCCUUGGCGUAAUGGUAACGCGUCUCCCUCCUAAGGAGAAGACUGCGGGUCCGAGUCCCGUACGGAACG [G6C U54C]	0.898
GUUCCCUUGGCGUAAUGGUAACGCGUCUCCCUCCUAAGGAGAAGACUGCGGGUGCGAGUCCCGUACGGAACG [G6C U54G]	0.587
GUUCCUUUGGCGUAAUGGUAACGCGUCUCCCUCUUAAGGAGAAGACUGCGGGUUCGAGUCCCGUACGGAACG [G6U C34U]	0.573
GUUCCCUUGGCGUAAUGGUAACGCGUCUCCCUCCUAAGGAGAAGACGGCGGGUUCGAGUCCCGUACGGAACG [G6C U47G]	0.588
GUUCCCUUGGCGUAAUGGUAACGCGUCUCCCUCCUAAGGAGAAGACCGCGGGUUCGAGUCCCGUACGGAACG [G6C U47C]	1.01

Variant	yeast fitness
GUUCCCUUGGCGUAAUGGUAACGCGUCUCCCUCCUAAGGAGAAGACUGCGGGCUCGAGUCCUGUAUGGAACG [G6C U53C C62U C66U]	≤ 0.5
GUUCCUUUGGCGUAAUGGUAACGCGUGUCCCUCCUAAGGAGAAGACUGCGGGUUCGAGUCCCGUACGGAACG [G6U C27G]	0.545
GUUCCCUUGGCGUAAUGGUAACGCGUCUCCCACCUAUGGAGAAGACUGCGGGUUCGAGUCCCGUACGGAACG [G6C U32A A37U]	0.583
GUUCCCUUGGCGUAAUGGUAACGCGUCUCCCUCCUAAGGAGAAGACUGCGGGAUCGAGUCUCGUACGGAACG [G6C U53A C61U]	≤ 0.5
GUUCCUUUGGCGUAAUGGUAGCGCGUCUCCCUCCUAAGGAGAAGACUGCGGGUUCGAGUCCCGUACGGAGCG [G6U A21G A70G]	0.562
GUUCCCUUGGCGUAAUGGUAACGCGUCUCCCUCCUAAGGAGAAGACUGCGGGUUCGAGCCCCGUACGGAACG [G6C U59C]	0.656
GUUCCGAUGGCGUCAUGGUAACGCGUUUCCCUCCUAAGGAGAAGUCUGCGGGUUCGAGUCCCGUACAGAACG [U7A A14C C27U A45U G67A]	≤ 0.5
GUUCCUCUGGCGUAAUGGUAACGCGUCUCCCUCCUAAGGAGAAGACUGCGGGUUCGAGUCCCGUACGGACCG [G6U U7C A70C]	≤ 0.5
GUUCCUUUGGCGUAAUGGUAACGCGUCUCCCCCCUAAGGAGAAGACUGCGGGUUCGAGUCCCGUACGGAACG [G6U U32C]	0.766
GUUCCGAUGGCGUAAUGGUAACGCGUCUCCCUCCUAAGGAGAAGACUGCGGGUUCGAGUCCCGUACGGAACG [U7A]	0.826
GUUCCUUCGGCGUAAUGGUAACGCGUCUCCCUCCUAAGGAGAAGACUGCGGGUUCGAGUCCCGUACGGAACG [G6U U8C]	0.769
GUUCCUUUGGAGAAAUGGUAACGCGUCUCCCUCCUAAGGAGAAGACUGCGGAUUCGAGUCUCGUACGGCACG [G6U C11A U13A G52A C61U A69C]	0.527
GUUCCCUUGGCGUAAUGGUAACGCGUCUCCCUCCUAAGGAGAAGACAGCGCGUUCGAGUCCCGUACGGAACG [G6C U47A G51C]	0.525
GUUCCGAUGGCGUCAUGGUGACGCGUCUCCCUCCUAAGGAGAAGACUGCGGGUUCGAGUCCCGUACGGAACG [U7A A14C A20G]	≤ 0.5
GUUCCCUUGGCGUAAUGGUAACGCGUCUCCCUCCAAAGGAGAAGACUGCGGGUUCGAGUCCCGUACGGAACG [G6C U35A]	0.876
GUUCCCUUGGCGUAAUGGUAACGCGUCUCCCUCCUAAGGAGAAGACAGCGCGUUCGAGUCCCGUGCGGAACG [G6C U47A G51C A65G]	0.644
GUUCCCUUGGCGUAAUGGUAACGCGUCUCCCUCCUAAGGAGAAGACUGCGGGCUCGAGUCCUGUACGGAACG [G6C U53C C62U]	0.589
GUUCCCUUGGCGUAAUGGUAACGCGUCUCCCUCCAAAGGAGAACACUGCGGGUUCGAGUACCGUACGGAACG [G6C U35A G44C C60A]	≤ 0.5
GUUCCCUUGGCGUAAUGGUAACGCGUCUCCCCCCUAAGGAGAAGACUGCGGGUUCGAGUCCCGUACGGAACG [G6C U32C]	0.994
